ChEMBL document CHEMBL2169820, “Synthesis and biological activities of polyquinoline derivatives: new Bcl-2 family protein modulators” (Eur J Med Chem, 2012)
Active and inactive are the calls of the source. The rule behind the calls is not given here.

Experiments:
Bcl-2-related protein A1 = molecular target: T1, Bcl-2-related protein A1 (Homo sapiens, UniProt Q16548); experiment: Inhibition of GST-tagged recombinant Bfl1 interaction with biotinylated Bim peptide by ELISA based competitive binding assay
T1 sequence (Q16548 whole entry): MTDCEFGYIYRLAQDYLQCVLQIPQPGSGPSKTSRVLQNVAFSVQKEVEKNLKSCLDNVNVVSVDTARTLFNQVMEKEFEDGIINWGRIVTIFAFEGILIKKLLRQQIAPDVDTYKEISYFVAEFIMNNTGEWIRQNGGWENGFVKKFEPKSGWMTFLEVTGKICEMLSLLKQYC
Procedure, shortened: (§1)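 Plates coated with anti-GST antibody (1 µg/mL, overnight, 4 °C), blocked in PBS/1% BSA. GST-tagged Bcl-xL, Bcl-2, Bfl-1 or Mcl-1 (10 ng/mL) bound 2 h, RT. Compound added for 1 h, then biotinylated Bim peptide (1 nM) for 1 h. HRP-streptavidin detection, acid stop, OD 450 nm; EC50 derived.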

[1] = molecular target: Induced myeloid leukemia cell differentiation protein Mcl-1 (Homo sapiens, UniProt Q07820); experiment: Inhibition of GST-tagged recombinant Mcl1 interaction with biotinylated Bim peptide by ELISA based competitive binding assay; procedure, shortened: as §1
[2] = molecular target: Apoptosis regulator Bcl-2 (Homo sapiens, UniProt P10415); experiment: Inhibition of GST-tagged recombinant Bcl2 interaction with biotinylated Bim peptide by ELISA based competitive binding assay; procedure, shortened: as §1
Bcl-2-like protein 1 [3] = molecular target: T2, Bcl-2-like protein 1 (Homo sapiens, UniProt Q07817); experiment: Inhibition of GST-tagged recombinant Bcl-XL interaction with biotinylated Bim peptide by ELISA based competitive binding assay; procedure, shortened: as §1
BP3 [4] = experiment: Induction of apoptosis in human BP3 cells at 10 uM incubated for 24 hrs by Annexin V and propidium iodide staining based FACS method; assay type: functional, cell-based
Procedure, shortened: (§2)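 Tumour lines grown in RPMI with 10% FBS, 2 mM glutamine, 10 mM Hepes and gentamicin; PBMC from healthy donors, purified on Ficoll gradient, same medium. Cells exposed 24 h, then Annexin V/propidium iodide labelling and flow cytometry. Specific viability = (% viable treated × 100)/% viable untreated.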

Bcl-2-like protein 1 [5] = molecular target: T2, Bcl-2-like protein 1; experiment: Inhibition of Bcl-XL-mediated cell death reduction expressed in serum starved mouse 3T3 cells assessed as residual cell viability at 5 uM incubated for 96 hrs by propidium iodide staining based FACS method; conditions: NIH3T3
Procedure, shortened: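 3T3 cells infected with pMig-hBcl-xL vector to overexpress human Bcl-xL, maintained in DMEM/10% FBS. Compound 5 µM given under serum starvation; % residual viability scored at 96 h by propidium iodide staining and FACS.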

MEF [6] = experiment: Induction of cell death in mouse MEF cells containing Bax/Bak double knock out at 1 uM by Annexin V and propidium iodide staining based FACS method; assay type: functional
Procedure, shortened: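 Wild-type and Bax/Bak double-knockout MEFs were grown in DMEM with 10% FBS, 2 mM glutamine, 10 mM Hepes and gentamicin. They were treated for 24 h and stained with propidium iodide, with or without Annexin V, then analysed by flow cytometry. Data are mean ± SEM of 3 independent experiments.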

RS4-11 [7] = experiment: Induction of apoptosis in human RS4:11 cells at 5 uM incubated for 24 hrs by Annexin V and propidium iodide staining based FACS method; assay type: functional, cell-based
Procedure, shortened: (§3)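 Cells grown in RPMI with 10% FBS, 2 mM glutamine, 10 mM Hepes and gentamicin. Exposed to compound for 24 h, then labelled with Annexin V and propidium iodide and read by flow cytometry. Specific viability = (% viable treated × 100)/% viable untreated.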

IM-9 [8] = experiment: Induction of apoptosis in human IM9 cells at 5 uM incubated for 24 hrs by Annexin V and propidium iodide staining based FACS method; assay type: functional, cell-based; procedure, shortened: as §3
BP3 [9] = experiment: Induction of apoptosis in human BP3 cells at 5 uM incubated for 24 hrs by Annexin V and propidium iodide staining based FACS method; assay type: functional, cell-based; procedure, shortened: as §3
RS4-11 [10] = experiment: Induction of apoptosis in human RS4:11 cells at 10 uM incubated for 24 hrs by Annexin V and propidium iodide staining based FACS method; assay type: functional, cell-based; procedure, shortened: as §2
IM-9 [11] = experiment: Induction of apoptosis in human IM9 cells at 10 uM incubated for 24 hrs by Annexin V and propidium iodide staining based FACS method; assay type: functional, cell-based; procedure, shortened: as §2
MEF [12] = experiment: Induction of cell death in mouse MEF cells containing Bax/Bak double knock out at 10 uM by Annexin V and propidium iodide staining based FACS method; assay type: functional
Procedure, shortened: (§4)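 Wild-type and DKO MEFs kept in DMEM with 10% FBS, 2 mM glutamine, 10 mM Hepes and gentamicin. Cultured in medium alone or with compound, staurosporine 1 µM as reference. Viability read by flow cytometry; mean ± SEM of 3 independent experiments.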

MEF [13] = experiment: Induction of cell death in mouse MEF cells containing Bax/Bak double knock out at 1.25 to 10 uM by Annexin V and propidium iodide staining based FACS method; assay type: functional; procedure, shortened: as §4
PBMC = experiment: Induction of apoptosis in human PBMCs at 5 or 10 uM incubated for 24 hrs by Annexin V and propidium iodide staining based FACS method; assay type: cell-based; procedure, shortened: as §2

Sequence of Apoptosis regulator Bcl-2 (P10415 whole entry): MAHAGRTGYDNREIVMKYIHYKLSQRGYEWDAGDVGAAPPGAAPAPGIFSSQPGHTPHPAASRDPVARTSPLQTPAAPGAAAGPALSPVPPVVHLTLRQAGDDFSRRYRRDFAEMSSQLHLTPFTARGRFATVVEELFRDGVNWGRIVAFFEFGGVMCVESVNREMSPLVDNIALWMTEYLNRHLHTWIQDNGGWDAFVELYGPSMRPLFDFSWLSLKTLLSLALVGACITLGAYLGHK
T2 sequence (Q07817 whole entry): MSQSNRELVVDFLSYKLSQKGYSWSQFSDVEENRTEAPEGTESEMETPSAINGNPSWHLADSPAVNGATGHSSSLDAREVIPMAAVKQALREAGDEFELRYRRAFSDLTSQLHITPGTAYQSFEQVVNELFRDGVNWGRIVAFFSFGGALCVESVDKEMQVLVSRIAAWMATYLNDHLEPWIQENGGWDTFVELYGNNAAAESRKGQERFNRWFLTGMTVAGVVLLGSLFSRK
Sequence of Induced myeloid leukemia cell differentiation protein Mcl-1 (Q07820 whole entry): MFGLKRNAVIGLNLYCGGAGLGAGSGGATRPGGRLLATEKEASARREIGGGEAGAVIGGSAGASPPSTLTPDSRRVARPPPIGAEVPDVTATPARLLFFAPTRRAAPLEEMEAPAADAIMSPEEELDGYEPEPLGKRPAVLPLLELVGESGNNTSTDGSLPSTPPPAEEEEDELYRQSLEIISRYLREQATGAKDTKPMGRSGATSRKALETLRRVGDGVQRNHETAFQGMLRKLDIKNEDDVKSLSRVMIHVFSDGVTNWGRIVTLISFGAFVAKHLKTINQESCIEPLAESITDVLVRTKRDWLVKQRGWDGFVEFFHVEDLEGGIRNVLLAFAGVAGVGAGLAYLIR

In the case of `CCCOc1ccc2c(C(C)C)cc(-c3cc4ccccc4nc3N3CCOCC3)cc2n1`, the EC50 (Bcl-2-related protein A1) is reported as 8.2 µM, the EC50 [1] is reported as 7.9 µM and the EC50 [2] is reported as 9.2 µM. The EC50 (Bcl-2-like protein 1 [3]) was over 100 µM, the Activity (BP3 [4]) was “inactive” and the Activity (Bcl-2-like protein 1 [5]) was 32.7%.
`CC(C)=CCC[C@]1(C)C=Cc2c(O)c3c(c(CC=C(C)C)c2O1)O[C@]12C(=C[C@@H]4C[C@H]1C(C)(C)O[C@@]2(C/C=C(/C)C(=O)O)C4=O)C3=O` was tested, and the Activity (MEF [6]) was “Active”, the Activity (RS4-11 [7]) was “inactive” and the Activity (IM-9 [8]) was “inactive”. The Activity (BP3 [9]) was “inactive”.
For `CCCOc1nc2ccccc2cc1-c1cc(C(C)C)c2cc(-c3cc(C(C)C)c4ccc(N5CCCC5)nc4c3)c(OCCC)nc2c1`, the Activity (Bcl-2-like protein 1 [5]) was 94.6%.
Molecule `CCCOc1nc2cc(-c3cc4ccccc4nc3N3CCOCC3)cc(C(C)C)c2cc1-c1cc(C(C)C)c2ccc(OCC)nc2c1` has an Activity (Bcl-2-like protein 1 [5]) of 95.2%.
With `CCOc1nc2cc(-c3cc4ccccc4nc3N3CCCC3)cc(C(C)C)c2cc1-c1cc(C(C)C)c2ccc(N3CCCC3)nc2c1` the Activity (Bcl-2-like protein 1 [5]) was 95.1%.
In the case of `CCCOc1nc2ccccc2cc1-c1cc(C(C)C)c2ccc(N3CCOCC3)nc2c1`, the EC50 (Bcl-2-related protein A1) is reported as 17.8 µM, the EC50 [1] is reported as 11.6 µM and the EC50 [2] is reported as 6.6 µM. The EC50 (Bcl-2-like protein 1 [3]) was over 100 µM, the Activity (RS4-11 [10]) was “inactive” and the Activity (IM-9 [11]) was “inactive”. For the same molecule, the Activity (BP3 [4]) was “inactive” and the Activity (Bcl-2-like protein 1 [5]) was 55.5%.
In the case of `CN(C)CC[C@H](CSc1ccccc1)Nc1ccc(S(=O)(=O)NC(=O)c2ccc(N3CCN(Cc4ccccc4-c4ccc(Cl)cc4)CC3)cc2)cc1[N+](=O)[O-]`, the Activity (MEF [12]) is reported as “inactive”, the Activity (RS4-11 [10]) is reported as “Active” and the Activity (IM-9 [11]) is reported as “Active”. For the same molecule, the Activity (BP3 [4]) was “Active”.
With `CN[C@@H]1C[C@H]2O[C@@](C)([C@@H]1OC)n1c3ccccc3c3c4c(c5c6ccccc6n2c5c31)C(=O)NC4` the Activity (MEF [6]) was “Active”.
`CCOc1nc2cccc(C(C)C)c2cc1-c1cc(C(C)C)c2ccc(N3CCCC3)nc2c1` gave an Activity (Bcl-2-like protein 1 [5]) of 91.6%.
`CCOc1nc2cc(-c3cc4ccccc4nc3N3CCOCC3)cc(C(C)C)c2cc1-c1cc(C(C)C)c2ccc(N3CCOCC3)nc2c1` showed an Activity (Bcl-2-like protein 1 [5]) of 96.5%.
Molecule `CCOc1nc2cccc(C(C)C)c2cc1-c1cc(C(C)C)c2ccc(N3CCOCC3)nc2c1` has an Activity (Bcl-2-like protein 1 [5]) of 70.3%.
With `CCOc1ccc2c(C(C)C)cc(-c3cc4c(C(C)C)cc(-c5cc6ccccc6nc5N5CCCC5)cc4nc3OCC)cc2n1` the Activity (Bcl-2-like protein 1 [5]) was 95.3%.
With `CCCOc1ccc2c(C(C)C)cc(-c3cc4c(C(C)C)cc(-c5cc6ccccc6nc5N5CCCC5)cc4nc3OCC)cc2n1` the Activity (Bcl-2-like protein 1 [5]) was 96.4%.
`CCCOc1nc2cc(-c3cc4ccccc4nc3N3CCOCC3)cc(C(C)C)c2cc1-c1cc(C(C)C)c2ccc(N3CCOCC3)nc2c1` was tested, and the Activity (Bcl-2-like protein 1 [5]) was 81.6%.
Work on `CC(C)c1cc(-c2cc3ccccc3nc2N2CCCC2)cc2nc(N3CCCC3)ccc12` yielded an EC50 (Bcl-2-related protein A1) of 21.5 µM, an EC50 [1] of 2.3 µM and an EC50 [2] of 1.4 µM. The EC50 (Bcl-2-like protein 1 [3]) was over 100 µM, the Activity (RS4-11 [10]) was “inactive” and the Activity (IM-9 [11]) was “inactive”. For the same molecule, the Activity (BP3 [4]) was “inactive” and the Activity (Bcl-2-like protein 1 [5]) was 4.37%.
Molecule `CCOc1nc2cc(-c3cc4ccccc4nc3N3CCCC3)cc(C(C)C)c2cc1-c1cc(C(C)C)c2ccc(N3CCOCC3)nc2c1` has an Activity (Bcl-2-like protein 1 [5]) of 91%.
`CCOc1nc2ccccc2cc1-c1cc(C(C)C)c2cc(-c3cc(C(C)C)c4ccc(N5CCCC5)nc4c3)c(OCC)nc2c1` showed an Activity (Bcl-2-like protein 1 [5]) of 92.3%.
`CCOc1ccc2c(C(C)C)cc(-c3cc4ccccc4nc3N3CCOCC3)cc2n1` gave an EC50 (Bcl-2-related protein A1) of 24 µM, an EC50 [1] of 3.5 µM and an EC50 [2] of 2.7 µM. The EC50 (Bcl-2-like protein 1 [3]) was 14.6 µM, the Activity (RS4-11 [10]) was “inactive” and the Activity (IM-9 [11]) was “inactive”. For the same molecule, the Activity (BP3 [4]) was “inactive” and the Activity (Bcl-2-like protein 1 [5]) was 37.9%.
`CCOc1nc2cc(-c3cc4ccccc4nc3N3CCOCC3)cc(C(C)C)c2cc1-c1cc(C(C)C)c2ccc(N3CCCC3)nc2c1` showed an Activity (Bcl-2-like protein 1 [5]) of 92.2%.
With `CCCOc1nc2cc(-c3cc4ccccc4nc3N3CCCC3)cc(C(C)C)c2cc1-c1cc(C(C)C)c2ccc(N3CCOCC3)nc2c1` the Activity (Bcl-2-like protein 1 [5]) was 96.5%.
Molecule `COC1=CC(c2cc3ccccc3[nH]2)=N/C1=C\c1[nH]c(C)cc1C` [OBATOCLAX] has an EC50 (Bcl-2-related protein A1) of 0.6 µM, an EC50 [1] of 0.5 µM and an EC50 [2] of 0.3 µM. The EC50 (Bcl-2-like protein 1 [3]) was 0.9 µM, the Activity (MEF [12]) was “inactive” and the Activity (RS4-11 [10]) was “Active”. For the same molecule, the Activity (IM-9 [11]) was “Active” and the Activity (BP3 [4]) was “Active”.
In the case of `CCCOc1ccc2c(C(C)C)cc(-c3cc4c(C(C)C)cc(-c5cc6ccccc6nc5N5CCCC5)cc4nc3OCCC)cc2n1`, the Activity (Bcl-2-like protein 1 [5]) is reported as 92.8%.
`CCCOc1nc2cc(-c3cc4ccccc4nc3N3CCCC3)cc(C(C)C)c2cc1-c1cc(C(C)C)c2ccc(N3CCCC3)nc2c1` was tested, and the Activity (Bcl-2-like protein 1 [5]) was 90.5%.
Work on `CCOc1ccc2c(C(C)C)cc(-c3cc4ccccc4nc3N3CCCC3)cc2n1` yielded an EC50 (Bcl-2-related protein A1) of 25.5 µM, an EC50 [1] of 2.1 µM and an EC50 [2] of 3.5 µM. The EC50 (Bcl-2-like protein 1 [3]) was 6.2 µM, the Activity (MEF [13]) was “inactive” and the Activity (PBMC) was “Non-toxic”. For the same molecule, the Activity (RS4-11 [10]) was “Active”, the Activity (IM-9 [11]) was “Active” and the Activity (BP3 [4]) was “inactive”. The Activity (Bcl-2-like protein 1 [5]) was 0.42%.
For `CCCOc1nc2ccccc2cc1-c1cc(C(C)C)c2ccc(N3CCCC3)nc2c1`, the Activity (Bcl-2-like protein 1 [5]) was 86.8%.
With `CC(C)c1cc(-c2cc3ccccc3nc2N2CCOCC2)cc2nc(N3CCOCC3)ccc12` the Activity (Bcl-2-like protein 1 [5]) was 67.9%.
`CCCOc1ccc2c(C(C)C)cc(-c3cc4ccccc4nc3N3CCCC3)cc2n1` gave an Activity (Bcl-2-like protein 1 [5]) of 84.4%.
`CCCOc1nc2ccccc2cc1-c1cc(C(C)C)c2cc(-c3cc(C(C)C)c4ccc(N5CCOCC5)nc4c3)c(OCCC)nc2c1` gave an Activity (Bcl-2-like protein 1 [5]) of 92.9%.
In the case of `CCCOc1ccc2c(C(C)C)cc(-c3cc4c(C(C)C)cc(-c5cc6ccccc6nc5N5CCOCC5)cc4nc3OCCC)cc2n1`, the Activity (Bcl-2-like protein 1 [5]) is reported as 92.3%.
In the case of `CCCOc1nc2cc(-c3cc4ccccc4nc3N3CCOCC3)cc(C(C)C)c2cc1-c1cc(C(C)C)c2ccc(N3CCCC3)nc2c1`, the Activity (Bcl-2-like protein 1 [5]) is reported as 93.4%.
`CCOc1nc2ccccc2cc1-c1cc(C(C)C)c2cc(-c3cc(C(C)C)c4ccc(N5CCOCC5)nc4c3)c(OCC)nc2c1` gave an Activity (Bcl-2-like protein 1 [5]) of 93.6%.
In the case of `CCCOc1nc2cc(-c3cc4ccccc4nc3N3CCCC3)cc(C(C)C)c2cc1-c1cc(C(C)C)c2ccc(OCC)nc2c1`, the Activity (Bcl-2-like protein 1 [5]) is reported as 94.5%.
